From ChEMBL document CHEMBL4725483, “Simultaneous Inhibition of SIRT2 Deacetylase and Defatty-Acylase Activities via a PROTAC Strategy” (ACS Med Chem Lett, 2020)
pIC50: −log10 of the molar value. Values belong to the compound of their own block, whether it stands above or below them. Active and inactive are the calls of the source. The calls are words filed in the database; no cut-off is given here.

Legend:
[1] = biological target: T1, Protein cereblon/NAD-dependent protein deacetylase sirtuin-2 (Homo sapiens) (UniProt Q8IXJ6+Q96SW2); test: Protac activity at CRBN/SIRT2 in human MCF7 cells assessed as SIRT2 degradation at 10 uM by immunoblot analysis; assay type: cell-based; conditions: TDE = time-dependent effect
Procedure, shortened: (§1)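 MCF7 cells treated at a fixed concentration (10 or 25 μM) and harvested at several incubation times; SIRT2 level read by immunoblot.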

[2] = biological target: T1, Protein cereblon/NAD-dependent protein deacetylase sirtuin-2 (Homo sapiens); test: Protac activity at CRBN/SIRT2 in human MCF7 cells assessed as SIRT2 degradation at 25 uM by immunoblot analysis; assay type: cell-based; procedure, shortened: as §1
[3] = biological target: T2, Protein cereblon/NAD-dependent protein deacetylase sirtuin-1 (Homo sapiens) (UniProt Q96EB6+Q96SW2); test: Protac activity at CRBN/SIRT1 in human MCF7 cells assessed as SIRT1 degradation at 5 to 10 uM after 48 hrs by immunoblot analysis; assay type: cell-based; conditions: dose microM 5-10, time 48.0 hrs
Procedure, shortened: (§2)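 MCF7 or BT-549 cells exposed to inhibitor at the indicated concentrations for 48 h; SIRT1, SIRT2 and SIRT3 levels read by immunoblot.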

[4] = biological target: T1, Protein cereblon/NAD-dependent protein deacetylase sirtuin-2 (Homo sapiens); test: Protac activity at CRBN/SIRT2 in human MDA-MB-231 cells assessed as SIRT2 degradation after 48 hrs by immunoblot analysis; assay type: cell-based
Procedure, shortened: (§3)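 In MDA-MB-231 and MDA-MB-468 cells, SIRT2 was assessed by immunoblot after compound treatment.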

[5] = biological target: T1, Protein cereblon/NAD-dependent protein deacetylase sirtuin-2 (Homo sapiens); test: Protac activity at CRBN/SIRT2 in human MDA-MB-468 cells assessed as SIRT2 degradation after 48 hrs by immunoblot analysis; assay type: cell-based; procedure, shortened: as §3
Homo sapiens = species: Homo sapiens; test: Selectivity ratio of IC50 for inhibition of human SIRT1 deacetylation activity to IC50 for inhibition of human SIRT2 deacetylation activity
Procedure, shortened: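 Ratio of SIRT1 deacetylase IC50 to SIRT2 deacetylase IC50, both measured with compound, NAD+ and enzyme preincubated before peptide substrate addition.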

[6] = biological target: T3, NAD-dependent protein deacetylase sirtuin-2 (Homo sapiens, UniProt Q8IXJ6); test: Inhibition of human SIRT2 defatty-acylation activity using peptide substrate preincubated in presence of NAD+ followed by substrate addition by HPLC analysis
T3 sequence (Q8IXJ6 whole entry): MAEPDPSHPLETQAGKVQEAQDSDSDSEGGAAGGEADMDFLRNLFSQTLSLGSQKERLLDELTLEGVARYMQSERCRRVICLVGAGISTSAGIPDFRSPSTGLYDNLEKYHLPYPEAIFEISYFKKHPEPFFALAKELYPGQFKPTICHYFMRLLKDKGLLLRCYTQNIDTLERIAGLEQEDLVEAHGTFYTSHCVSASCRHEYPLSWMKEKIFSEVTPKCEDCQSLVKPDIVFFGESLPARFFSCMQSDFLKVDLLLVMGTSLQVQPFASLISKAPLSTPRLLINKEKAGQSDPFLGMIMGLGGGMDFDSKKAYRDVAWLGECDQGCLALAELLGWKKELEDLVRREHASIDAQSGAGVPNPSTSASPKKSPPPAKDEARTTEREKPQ
Procedure, shortened: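 SIRT2 defatty-acylase reaction with compound at a range of concentrations. Compound was preincubated with NAD+ and SIRT2 before the peptide substrate was added. IC50 derived from the dose series.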

[7] = biological target: NAD-dependent protein deacylase sirtuin-6 (Homo sapiens, UniProt Q8N6T7); test: Inhibition of human SIRT6 deacetylation activity using H3K9Ac as substrate preincubated for 15 mins in presence of NAD+ followed by substrate addition by HPLC analysis
Procedure, shortened: (§4)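 In vitro sirtuin reaction mixture with compound at a range of concentrations. Compound was preincubated with NAD+ and the enzyme before the substrate peptide was added. IC50 taken from the concentration series.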

[8] = biological target: T4, Protein cereblon/NAD-dependent protein deacetylase sirtuin-3, mitochondrial (Homo sapiens) (UniProt Q9NTG7+Q96SW2); test: Protac activity at CRBN/SIRT3 in human BT549 cells assessed as SIRT3 degradation at 5 to 10 uM after 48 hrs by immunoblot analysis; assay type: cell-based; conditions: BT-549, dose microM 5-10, time 48.0 hrs; procedure, shortened: as §2
[9] = biological target: NAD-dependent protein deacylase sirtuin-5, mitochondrial (Homo sapiens, UniProt Q9NXA8); test: Inhibition of human SIRT5 deacetylation activity using H3K9Ac as substrate preincubated for 15 mins in presence of NAD+ followed by substrate addition by HPLC analysis; procedure, shortened: as §4
[10] = biological target: T1, Protein cereblon/NAD-dependent protein deacetylase sirtuin-2 (Homo sapiens); test: Protac activity at CRBN/SIRT2 in human BT549 cells assessed as SIRT2 degradation at 5 to 10 uM after 48 hrs by immunoblot analysis; assay type: cell-based; conditions: BT-549, dose microM 5-10, time 48.0 hrs
Procedure, shortened: (§5)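 Cells exposed to compound at the indicated concentrations for 48 h. SIRT1, SIRT2 and SIRT3 levels were read by immunoblot.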

[11] = biological target: T5, NAD-dependent protein deacetylase sirtuin-3, mitochondrial (Homo sapiens, UniProt Q9NTG7); test: Inhibition of human SIRT3 deacetylation activity using H3K9Ac as substrate preincubated for 15 mins in presence of NAD+ followed by substrate addition by HPLC analysis; procedure, shortened: as §4
T5 sequence (Q9NTG7 whole entry): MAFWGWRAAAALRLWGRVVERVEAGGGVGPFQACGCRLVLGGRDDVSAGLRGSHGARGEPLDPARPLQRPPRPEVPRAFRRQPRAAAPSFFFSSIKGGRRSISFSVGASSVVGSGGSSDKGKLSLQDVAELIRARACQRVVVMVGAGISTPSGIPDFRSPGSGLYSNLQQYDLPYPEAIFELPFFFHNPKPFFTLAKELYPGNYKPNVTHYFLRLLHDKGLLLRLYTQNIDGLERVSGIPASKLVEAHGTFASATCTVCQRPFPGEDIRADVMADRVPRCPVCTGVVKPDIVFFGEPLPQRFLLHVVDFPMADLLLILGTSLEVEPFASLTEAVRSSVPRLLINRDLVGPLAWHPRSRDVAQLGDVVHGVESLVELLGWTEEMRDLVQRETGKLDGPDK

[12] = biological target: T1, Protein cereblon/NAD-dependent protein deacetylase sirtuin-2 (Homo sapiens); test: Protac activity at CRBN/SIRT2 in human MCF7 cells assessed as SIRT2 degradation at 5 to 10 uM after 48 hrs by immunoblot analysis; assay type: cell-based; conditions: dose microM 5-10, time 48.0 hrs; procedure, shortened: as §5
[13] = biological target: T3, NAD-dependent protein deacetylase sirtuin-2; test: Inhibition of human SIRT2 deacetylation activity using H3K9Ac as substrate preincubated for 15 mins in presence of NAD+ by HPLC analysis; procedure, shortened: as §4
[14] = biological target: T2, Protein cereblon/NAD-dependent protein deacetylase sirtuin-1 (Homo sapiens); test: Protac activity at CRBN/SIRT1 in human BT549 cells assessed as SIRT1 degradation at 5 to 10 uM after 48 hrs by immunoblot analysis; assay type: cell-based; conditions: BT-549, dose microM 5-10, time 48.0 hrs; procedure, shortened: as §2
[15] = biological target: T3, NAD-dependent protein deacetylase sirtuin-2; test: Inhibition of human SIRT2 defatty-acylation activity using peptide substrate in presence of NAD+ by HPLC analysis
[16] = biological target: T4, Protein cereblon/NAD-dependent protein deacetylase sirtuin-3, mitochondrial (Homo sapiens); test: Protac activity at CRBN/SIRT3 in human MCF7 cells assessed as SIRT3 degradation at 5 to 10 uM after 48 hrs by immunoblot analysis; assay type: cell-based; conditions: dose microM 5-10, time 48.0 hrs; procedure, shortened: as §2
[17] = biological target: T3, NAD-dependent protein deacetylase sirtuin-2; test: Inhibition of human SIRT2 deacetylation activity using H3K9Ac as substrate in presence of NAD+ by HPLC analysis
[18] = biological target: T6, NAD-dependent protein deacetylase sirtuin-1 (Homo sapiens, UniProt Q96EB6); test: Inhibition of human SIRT1 deacetylation activity using H3K9Ac as substrate preincubated for 15 mins in presence of NAD+ followed by substrate addition by HPLC analysis; procedure, shortened: as §4
T6 sequence (Q96EB6 whole entry): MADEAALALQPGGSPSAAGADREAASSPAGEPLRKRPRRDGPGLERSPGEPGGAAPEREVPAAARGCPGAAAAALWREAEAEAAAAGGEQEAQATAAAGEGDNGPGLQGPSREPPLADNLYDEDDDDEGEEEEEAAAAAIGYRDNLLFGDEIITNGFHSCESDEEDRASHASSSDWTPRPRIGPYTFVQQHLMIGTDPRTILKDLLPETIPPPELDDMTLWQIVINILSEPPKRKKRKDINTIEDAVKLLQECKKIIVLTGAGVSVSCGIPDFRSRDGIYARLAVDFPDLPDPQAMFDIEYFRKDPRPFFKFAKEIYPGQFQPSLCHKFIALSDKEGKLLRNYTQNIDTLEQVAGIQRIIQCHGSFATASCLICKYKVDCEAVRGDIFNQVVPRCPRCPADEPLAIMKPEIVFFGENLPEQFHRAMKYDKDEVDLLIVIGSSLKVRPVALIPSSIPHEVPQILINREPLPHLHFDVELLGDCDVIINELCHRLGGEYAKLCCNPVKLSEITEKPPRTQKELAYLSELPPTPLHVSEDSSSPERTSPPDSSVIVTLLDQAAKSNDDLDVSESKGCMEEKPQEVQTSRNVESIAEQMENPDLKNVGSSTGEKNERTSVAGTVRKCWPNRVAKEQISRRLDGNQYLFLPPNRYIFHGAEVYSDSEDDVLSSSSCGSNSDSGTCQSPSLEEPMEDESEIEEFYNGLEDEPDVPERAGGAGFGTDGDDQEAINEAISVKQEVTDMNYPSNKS

MCF7 = test: Cytotoxicity against human MCF7 cells assessed as reduction in cell viability after 72 hrs; assay type: functional, cell-based
Procedure, shortened: (§6)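 Cells incubated with compound or thalidomide for 72 h; cell viability read out at the end of exposure.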

[19] = biological target: T1, Protein cereblon/NAD-dependent protein deacetylase sirtuin-2 (Homo sapiens); test: Protac activity at CRBN/SIRT2 in human HEK293T cells stably expressing flag-tagged K-Ras4a assessed as inhibition of SIRT2 defatty-acylation at 10 uM incubated for 42 hrs followed by Alkyne-14 addition and measured after 6 hrs by immunoprecipitation based assay; assay type: cell-based; conditions: HEK-293T
Procedure, shortened: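 HEK 293T cells stably expressing Flag-tagged K-Ras4a-G12V were treated for 42 h, then labelled with 50 μM Alk-14 for a further 6 h. K-Ras4a was immunoprecipitated via Flag, and a fluorescent dye was attached by click chemistry. NH2OH removed cysteine fatty acylation. Lysine fatty acylation was read by in-gel fluorescence and quantified relative to DMSO.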

MDA-MB-231 = test: Cytotoxicity against human MDA-MB-231 cells assessed as reduction in cell viability after 72 hrs; assay type: functional, cell-based; procedure, shortened: as §6
[20] = biological target: T1, Protein cereblon/NAD-dependent protein deacetylase sirtuin-2 (Homo sapiens); test: Protac activity at CRBN/SIRT2 in human MCF7 cells assessed as SIRT2 degradation at 5 uM by immunoblot analysis; assay type: cell-based

T1 sequence (Q96SW2 whole entry, looked up, one chain of several): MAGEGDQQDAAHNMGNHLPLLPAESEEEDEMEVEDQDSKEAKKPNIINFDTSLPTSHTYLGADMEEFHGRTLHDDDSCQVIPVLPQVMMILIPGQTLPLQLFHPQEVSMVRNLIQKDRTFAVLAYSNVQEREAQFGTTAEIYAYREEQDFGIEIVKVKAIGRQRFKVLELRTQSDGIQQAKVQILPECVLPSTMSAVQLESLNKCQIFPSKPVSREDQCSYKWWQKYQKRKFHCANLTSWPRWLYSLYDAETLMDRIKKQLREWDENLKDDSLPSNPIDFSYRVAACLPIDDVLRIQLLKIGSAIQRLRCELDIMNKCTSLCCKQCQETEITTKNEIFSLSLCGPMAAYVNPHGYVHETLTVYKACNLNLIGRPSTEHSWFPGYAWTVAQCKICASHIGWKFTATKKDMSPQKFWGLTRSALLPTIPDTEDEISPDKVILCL
Chain of NAD-dependent protein deacylase sirtuin-6 (Q8N6T7 whole entry): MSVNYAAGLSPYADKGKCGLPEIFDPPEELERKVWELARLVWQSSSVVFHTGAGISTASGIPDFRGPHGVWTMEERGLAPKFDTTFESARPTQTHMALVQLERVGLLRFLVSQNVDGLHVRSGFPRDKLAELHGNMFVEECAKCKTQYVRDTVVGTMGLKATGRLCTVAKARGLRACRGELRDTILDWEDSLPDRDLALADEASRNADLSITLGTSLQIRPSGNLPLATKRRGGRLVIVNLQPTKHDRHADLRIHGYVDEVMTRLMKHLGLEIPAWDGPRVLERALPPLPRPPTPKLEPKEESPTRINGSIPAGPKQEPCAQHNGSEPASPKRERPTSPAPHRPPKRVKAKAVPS
Chain of NAD-dependent protein deacylase sirtuin-5, mitochondrial (Q9NXA8 whole entry): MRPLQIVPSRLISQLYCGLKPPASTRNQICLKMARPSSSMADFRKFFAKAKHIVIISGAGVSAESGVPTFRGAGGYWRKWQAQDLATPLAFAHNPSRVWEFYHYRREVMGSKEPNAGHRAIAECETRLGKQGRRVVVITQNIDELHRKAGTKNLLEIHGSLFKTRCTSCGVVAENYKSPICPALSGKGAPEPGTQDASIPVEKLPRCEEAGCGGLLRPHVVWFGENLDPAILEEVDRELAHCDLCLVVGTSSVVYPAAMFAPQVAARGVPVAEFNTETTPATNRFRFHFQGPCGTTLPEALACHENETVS
T2 sequence (Q96SW2 whole entry, looked up, one chain of several): as the sequence (Q96SW2 whole entry, looked up, one chain of several) above
T4 sequence (Q96SW2 whole entry, looked up, one chain of several): as above

Activity [1]: Tde
Activity [2]: inactive
Activity [3]: inactive
Activity [4]: Active
Activity [5]: Active
Ratio IC50 (Homo sapiens): 500
pIC50 [6]: 6.77
pIC50 [7]: < 4.08
Activity [8]: inactive
pIC50 [9]: < 4.08
Activity [10]: Active
pIC50 [11]: < 4.08
Activity [12]: Active
pIC50 [13]: 7.16
Activity [14]: inactive
pIC50 [15]: < 4.08
Activity [16]: inactive
pIC50 [17]: 6.92
pIC50 [18]: 4.43
SMILES: CCCCCCCCCCCCCC(=S)NCCCC[C@H](NC(=O)CCOCCOCCNc1cccc2c1C(=O)N(C1CCC(=O)NC1=O)C2=O)C(=O)Nc1ccccc1 (some centres undefined)

Activity [19]: inactive
pIC50 [7]: < 4.08
pIC50 [9]: < 4.08
Activity [10]: inactive
pIC50 [11]: < 4.08
Activity [12]: inactive
SMILES: CCCCCCCCCCCCCC(=S)NCCCC[C@H](NC(=O)OCc1ccccc1)C(=O)Nc1ccccc1
Activity (MCF7): Active
Activity (MDA-MB-231): Active

Activity [20]: inactive
SMILES: O=C(O)CCOCCOCCOCCOCCNc1cccc2c1C(=O)N(C1CCC(=O)NC1=O)C2=O (centres undefined)

Activity [20]: inactive
SMILES: CCCCCCCCCCCCCC(=S)NCCCC[C@H](NC(=O)CCOCCOCCOCCOCCNc1cccc2c1C(=O)N(C1CCC(=O)N(C)C1=O)C2=O)C(=O)Nc1ccccc1 (some centres undefined)
